{
  "source": "paper PMC2924166",
  "about": "(Proteins, 2009)",
  "format_in_all_cases": "binding",
  "key": {"WT CaM1–148": {"biological_target": "WT CaM1–148 (Rattus norvegicus, UniProt P0DP29)", "assay": "Fluorescence anisotropy titration of Fl-CaMKIIp with WT CaM1–148"}, "[1]": {"assay": "Equilibrium calcium titration of CaM, sites III and IV", "conditions": "pH 7.4, 22°C"}, "[2]": {"assay": "Calcium affinity of fluorescent indicator dyes", "conditions": "higher affinity for calcium"}, "[3]": {"assay": "Equilibrium calcium titration of CaM, sites I and II", "conditions": "pH 7.4, 22°C", "method_in_brief": "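Recombinant CaM constructs (1–148, 1–80) at 2 μM were used alone or with 10 μM CaMKII CaM-binding-domain peptide (residues 290–309, 1:5). CaCl2 was titrated to 1 nM–0.01 M. Phe fluorescence was read at ex 250/em 280 nm. Free Ca2+ came from 0.1 μM Oregon Green, or XRhod5F with peptide. Runs were done ≥3 times, normalized, and fit by nonlinear least squares to ΔG1, ΔG2.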"}, "[4]": {"conditions": "peptide equivalent 0, 2 μM CaM, 50 mM HEPES, 100 mM KCl, 1 mM MgCl2, 0.05 mM EGTA, 5 mM NTA, Oregon Green, repeated at least three times"}},
  "data": [
    {"compound": "CC[C@H](C)[C@H](NC(=O)[C@H](C)NC(=O)CNC(=O)[C@H](CCCCN)NC(=O)[C@H](CC(C)C)NC(=O)[C@H](CCCCN)NC(=O)[C@H](CCCNC(=N)N)NC(=O)[C@H](CCCNC(=N)N)NC(=O)[C@H](C)NC(=O)[C@H](CC(N)=O)NC(=O)[C@H](Cc1ccccc1)NC(=O)[C@H](CCCCN)NC(=O)[C@H](CCCCN)NC(=O)[C@@H](N)CC(C)C)C(=O)N[C@@H](CC(C)C)C(=O)N[C@H](C(=O)N[C@H](C(=O)N[C@@H](CCSC)C(=O)N[C@@H](CC(C)C)C(=O)N[C@@H](C)C(=O)O)[C@@H](C)O)[C@@H](C)O", "note": "[CaMKIIp]", "values": [
      {"measurement": "level of saturation of CaMKIIp by CaM1–148", "setting": "WT CaM1–148; 10 μM CaM1–148, 23 nM calcium", "value": "less than 10%"},
      {"measurement": "level of saturation of CaMKIIp by CaM1–148", "setting": "WT CaM1–148; 10 μM CaM1–148, 311 nM calcium", "value": "more than 95%"},
      {"measurement": "Kd", "setting": "WT CaM1–148; Kd of (Ca^2+)4-CaM1–148 for Fl-CaMKIIp, 10 mM CaCl2, stoichiometric range, upper limit", "value": "≤ 10", "unit": "nM"},
      {"measurement": "concentration of apo CaM-CaMKIIp in presence of 5 eq. CaMKIIp", "setting": "WT CaM1–148; apo, 2 μM CaM, 10 μM CaMKIIp", "value": "≤ 10", "unit": "%"}
    ]},
    {"compound": "CaM76–148: C-domain fragment of calmodulin, residues 76–148", "values": [
      {"measurement": "ΔG1 of calcium binding, sites III and IV", "setting": "[1]; [4]", "value": "-5.45 ± 0.51", "unit": "kcal/mol"},
      {"measurement": "ΔGc, sites III and IV", "setting": "[1]; peptide equivalent 0", "value": "-4.57 ± 1.15", "unit": "kcal/mol"},
      {"measurement": "ΔGc, sites III and IV", "setting": "[1]; peptide equivalent 5 (CaMKIIp)", "value": "-2.81 ± 0.47", "unit": "kcal/mol"}
    ]},
    {"compound": "XRhod5F", "values": [
      {"measurement": "lower Kd for calcium versus Oregon Green", "setting": "[2]", "value": "~ 20 fold"}
    ]},
    {"compound": "CaM1–80: N-domain fragment of calmodulin, residues 1–80", "values": [
      {"measurement": "ΔG1 of calcium binding, sites I and II", "setting": "[3]; [4]", "value": "-5.92 ± 0.38", "unit": "kcal/mol"},
      {"measurement": "ΔGc, sites I and II", "setting": "[3]; peptide equivalent 0", "value": "-1.73 ± 0.68", "unit": "kcal/mol"},
      {"measurement": "ΔGc, sites I and II", "setting": "[3]; peptide equivalent 5 (CaMKIIp)", "value": "-3.38 ± 1.18", "unit": "kcal/mol"}
    ]}
  ]
}
